Experiment [1] in a line: HUVEC growth inhibition – cell-based, human, primary screen (AID 575;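 active = viability at or below 30% in both replicate assays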;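 also: 100% = median of untreated cell wells with 0.1% DMSO on each plate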). The note with it: HUVEC proliferation, CellTiter-Glo luminescence, 72 h; at 10 µM; stronger effect = lower value. The method in brief: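 Assay system: primary human umbilical vein endothelial cells / Buffer or medium: endothelial basal medium with 2% FBS plus growth supplements / Compound dosing: one dose, 10 µM final, 0.1% DMSO / Timing: 72 h treatment at 37 °C / Signal: CTG luminescence / Benchmarks: 32 DMSO-only cell-control wells (high), 32 MePR drug-control wells (low) per plate / Plate: collagen-coated 384-well format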

The nature of experiment [2]: growth inhibitors of H69AR lung tumor, primary screen, human, duplicate replicates (AID 580;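 active = viability at or under a set limit in both replicates, limit being median viability minus 3 SD, cut at about 48% in these data, passing the limit was not always enough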;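 also: 100% = mean luminescence of untreated wells and 0% = no signal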). The following applies: H69AR lung tumor cells viability, ATP luminescence, 72 h; at 10 µM; stronger effect = lower value.
A short description of experiment [3]: reversal of MRP1-mediated doxorubicin resistance, pilot screen, H69AR cells, doxorubicin co-treatment (AID 601;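 active = viability loss from added drug above about 55%, and viability with drug at most 40%, in both replicates, limit read from the data, passing the limit was not always enough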). The note with it: CellTiter-Glo, 72 h, at 10 µM; for differential viability (reversal): stronger effect = higher value. In general terms: ATP-based viability assays read luminescence as a measure of living cells.
The nature of experiment [4]: 384-well plate pilot, post-Golgi transport modulator project, inhibition of yeast transport mutant growth (AID 636; in the data active = inhibition above about 31%). The following applies: absorbance 615 nm, about 18 h, stronger effect = higher value.
Experiment [5] in a line: growth suppression of yeast trafficking mutant, preliminary HTS, modulators of trafficking downstream of Golgi apparatus project, 1536-format plate, OD 615 nm (AID 637). The note with it: yeast transport mutant growth, absorbance 615 nm, 18 h; stronger effect = higher value.
[6] abbreviates: H69AR cells + 2 uM doxorubicin, measured here: viability with 2 uM doxorubicin, stronger effect = lower value.
[7] abbreviates: H69AR cells, compound alone cytotoxicity.

Experimental findings from PubChem BioAssay are described below.

Active and inactive are the calls of the source. Rule as the data show it, unless noted: active = inhibition above about 30%; inactive = the rest.

`O=C(COc1ccccc1Cl)N1CCCC1`: the viability in experiment [1] is 105% (inactive); in experiment [2], 91.9% (inactive); in experiment [3] (setting [6]), 92.3%; in experiment [3] (setting [7]) it was 91.9%. Also, the differential viability (reversal) in experiment [3] (H69AR cells + 2 uM doxorubicin) is -0.435% (inactive). In addition, the inhibition is 2.24% (inactive) in experiment [4] and -4.6% (inactive) in experiment [5].

`Cc1c(NC(=O)c2cnn3c2NC(c2ccco2)CC3C(F)(F)F)c(=O)n(-c2ccccc2)n1C` (stereo not given): the viability in experiment [1] is 81.5% (inactive); in experiment [2] it was 103% (inactive); in experiment [3] (setting [6]) it was 87%; in experiment [3] (setting [7]), 103%. For the same compound, the differential viability (reversal) in experiment [3] (H69AR cells + 2 uM doxorubicin) was 15.8% (inactive). Moreover, the inhibition in experiment [4] was -2.47% (inactive); in experiment [5] it was 3.65% (inactive).

With `Cc1cccc(OCC(=O)Nc2ccccc2N2CCN(C(=O)C(C)C)CC2)c1C`, the viability is 88.3% (inactive) in experiment [1], 88.8% (inactive) in experiment [2], 86% in experiment [3] (setting [6]) and 88.8% in experiment [3] (setting [7]). For the same compound, the differential viability (reversal) in experiment [3] (H69AR cells + 2 uM doxorubicin) is 2.79% (inactive). The inhibition in experiment [4] was -1.95% (inactive); in experiment [5], 4.13% (inactive).

In the case of `O=C(NCc1ccco1)C1Cc2ccccc2CN1S(=O)(=O)c1ccccc1F` (stereo not given), the viability was 57.5% (inactive) in experiment [1], 25.3% (active) in experiment [2], 34.6% in experiment [3] (setting [6]) and 25.3% in experiment [3] (setting [7]). For the same compound, in experiment [3] (H69AR cells + 2 uM doxorubicin), the differential viability (reversal) is -9.23% (inactive). The inhibition in experiment [4] is -1.95% (inactive); in experiment [5], 1.27% (inactive).

For `CC1=C(C#N)C(c2ccc3ncccc3c2)C(C#N)=C(C)N1`, the viability was 86.2% (inactive) in experiment [1], 97% (inactive) in experiment [2], 98.7% in experiment [3] (setting [6]) and 97% in experiment [3] (setting [7]). For the same compound, the differential viability (reversal) in experiment [3] (H69AR cells + 2 uM doxorubicin) is -1.7% (inactive). The inhibition is -4.74% (inactive) in experiment [4] and 0% (inactive) in experiment [5].

On to `COc1cccc(-c2nc(-c3ccc(NC(=O)Cc4ccccc4OC)cc3)no2)c1`, for which the viability is 85.3% (inactive) in experiment [1], 90.6% (inactive) in experiment [2], 77.8% in experiment [3] (setting [6]) and 90.6% in experiment [3] (setting [7]). Besides, the differential viability (reversal) in experiment [3] (H69AR cells + 2 uM doxorubicin) is 12.8% (inactive). Besides, the inhibition was 9.09% (inactive) in experiment [4] and -0.95% (inactive) in experiment [5].

For `Cc1cc(=O)[nH]c2c1cnn2Cc1ccccc1`, the viability in experiment [1] was 116% (inactive); in experiment [2], 98.9% (inactive); in experiment [3] (setting [6]), 93.9%; in experiment [3] (setting [7]) it was 98.9%. Moreover, in experiment [3] (H69AR cells + 2 uM doxorubicin), the differential viability (reversal) is 5.01% (inactive). The inhibition was -1.97% (inactive) in experiment [4] and -3.33% (inactive) in experiment [5].

Consider `Cn1c(=O)[nH]c(=O)c2c1nc(NC1CCCCC1)n2CC(=O)NC1CCCCC1`, for which the viability was 99.5% (inactive) in experiment [1], 94.7% (inactive) in experiment [2], 80.1% in experiment [3] (setting [6]) and 94.7% in experiment [3] (setting [7]). In experiment [3] (H69AR cells + 2 uM doxorubicin), the differential viability (reversal) is 14.6% (inactive). In addition, the inhibition is -7.6% (inactive) in experiment [4] and 5.87% (inactive) in experiment [5].

In the case of `Cc1c(N(C)C)nc2ccccc2c1N`, the viability was 83.8% (inactive) in experiment [1], 84.4% (inactive) in experiment [2], 89.7% in experiment [3] (setting [6]) and 84.4% in experiment [3] (setting [7]). Further, the differential viability (reversal) in experiment [3] (H69AR cells + 2 uM doxorubicin) is -5.31% (inactive). In addition, the inhibition is -4% (inactive) in experiment [4] and 2.54% (inactive) in experiment [5].

On to `Nc1nc(SCc2nc3scc(-c4cccs4)c3c(=O)[nH]2)n[nH]1`, for which the viability in experiment [1] is 77.5% (inactive); in experiment [2], 93.4% (inactive); in experiment [3] (setting [6]), 97.3%; in experiment [3] (setting [7]), 93.4%. Also, the differential viability (reversal) in experiment [3] (H69AR cells + 2 uM doxorubicin) is -3.9% (inactive). The inhibition in experiment [4] was -2.67% (inactive); in experiment [5], 0.32% (inactive).

As to `CC(Sc1nnc(-c2cc3ccccc3o2)n1-c1ccccc1)C(=O)O` (stereo not given), the viability in experiment [1] is 90.9% (inactive); in experiment [2], 95.1% (inactive); in experiment [3] (setting [6]) it was 93.5%; in experiment [3] (setting [7]) it was 95.1%. Moreover, the differential viability (reversal) in experiment [3] (H69AR cells + 2 uM doxorubicin) is 1.61% (inactive). Besides, the inhibition is -5.84% (inactive) in experiment [4] and 2.38% (inactive) in experiment [5].

As to `Cc1nc2cc(CO)ccc2n1C`, the viability in experiment [1] is 93.1% (inactive); in experiment [2], 98.1% (inactive); in experiment [3] (setting [6]), 89%; in experiment [3] (setting [7]) it was 98.1%. The differential viability (reversal) in experiment [3] (H69AR cells + 2 uM doxorubicin) was 9.13% (inactive). The inhibition is -5.97% (inactive) in experiment [4] and -1.9% (inactive) in experiment [5].

Consider `COCC(=O)NC(c1ccccc1)c1ccccc1`, for which the viability in experiment [1] was 86.1% (inactive); in experiment [2], 89.5% (inactive); in experiment [3] (setting [6]), 77.3%; in experiment [3] (setting [7]), 89.5%. The differential viability (reversal) in experiment [3] (H69AR cells + 2 uM doxorubicin) was 12.2% (inactive). The inhibition was -5.84% (inactive) in experiment [4] and 3.81% (inactive) in experiment [5].

`O=C(CCn1c(=O)c2sccc2n(CC(=O)NCc2ccco2)c1=O)NCc1ccccc1`: the viability in experiment [1] was 93.6% (inactive); in experiment [2], 96.9% (inactive); in experiment [3] (setting [6]), 92.5%; in experiment [3] (setting [7]), 96.9%. The differential viability (reversal) in experiment [3] (H69AR cells + 2 uM doxorubicin) was 4.46% (inactive). The inhibition in experiment [4] is -0.65% (inactive); in experiment [5], -1.59% (inactive).

Consider `O=C(CN1C(=O)CCS(=O)(=O)c2ccccc21)NCc1ccc(F)cc1`, for which the viability in experiment [1] is 85% (inactive); in experiment [2], 98.4% (inactive); in experiment [3] (setting [6]) it was 95.3%; in experiment [3] (setting [7]), 98.4%. Further, in experiment [3] (H69AR cells + 2 uM doxorubicin), the differential viability (reversal) was 3.11% (inactive). Further, the inhibition was -5.2% (inactive) in experiment [4] and -3.81% (inactive) in experiment [5].

As for `CCn1nccc1C(=O)Nc1nccs1`, the viability in experiment [1] is 104% (inactive); in experiment [2], 93.7% (inactive); in experiment [3] (setting [6]) it was 83.7%; in experiment [3] (setting [7]), 93.7%. Also, the differential viability (reversal) in experiment [3] (H69AR cells + 2 uM doxorubicin) was 10% (inactive). In addition, the values for the inhibition in experiment [4] and in experiment [5] were -4.34% (inactive) and 3.65% (inactive), respectively.

For `O=C(CN1C(=O)COc2ccccc21)NCCN1CCc2ccccc2C1`, the viability in experiment [1] is 79.1% (inactive); in experiment [2] it was 92.9% (inactive); in experiment [3] (setting [6]), 96.4%; in experiment [3] (setting [7]), 92.9%. Besides, the differential viability (reversal) in experiment [3] (H69AR cells + 2 uM doxorubicin) is -3.52% (inactive). The values for the inhibition in experiment [4] and in experiment [5] were -4.68% (inactive) and -1.59% (inactive), respectively.

As for `Cc1c(Cc2ccccc2)sc(N)c1C(N)=O`, the viability in experiment [1] is 86.5% (inactive); in experiment [2], 93.5% (inactive); in experiment [3] (setting [6]) it was 90.6%; in experiment [3] (setting [7]), 93.5%. Also, the differential viability (reversal) in experiment [3] (H69AR cells + 2 uM doxorubicin) is 2.93% (inactive). Moreover, the results for the inhibition in experiment [4] and in experiment [5] were -3.77% (inactive) and 5.71% (inactive), respectively.

Turning to `CN=C(C)C1=C(O)C(C(=O)OC)C(C)(C)CC1=O` (stereo not given), the viability was 108% (inactive) in experiment [1], 98.5% (inactive) in experiment [2], 95.3% in experiment [3] (setting [6]) and 98.5% in experiment [3] (setting [7]). Moreover, in experiment [3] (H69AR cells + 2 uM doxorubicin), the differential viability (reversal) is 3.21% (inactive). Moreover, the inhibition in experiment [4] was -1.43% (inactive); in experiment [5], 2.7% (inactive).

Consider `CCN(CC)C(=O)CSc1nnc(-c2cc(OC)cc(OC)c2)o1`, for which the viability in experiment [1] is 84.1% (inactive); in experiment [2], 93.9% (inactive); in experiment [3] (setting [6]), 91.9%; in experiment [3] (setting [7]), 93.9%. The differential viability (reversal) in experiment [3] (H69AR cells + 2 uM doxorubicin) is 2.03% (inactive). The inhibition in experiment [4] is -5.87% (inactive); in experiment [5], 2.7% (inactive).

In general, viability refers to a read-out of living cells in per cent, often relative to untreated cells. For orientation: inhibition means the change of the read-out against control, counted positive when it falls.
